Measured values: ChEMBL document CHEMBL3102735, “Enhancing the pharmacodynamic profile of a class of selective COX-2 inhibiting nitric oxide donors” (Bioorg Med Chem, 2014)
Converted amounts (≈) assume the structure as drawn.

Key:
[1] = system: Rattus norvegicus; assay: Volume of distribution at steady state in Wistar rat at 10 mg/kg, iv by LC-MS/MS analysis; assay type: ADME, organism-based; set-up: dose 10 mg/kg, route intravenous; settings: in vivo
[2] = system: Plasma; assay: Metabolic stability in Wistar rat plasma at 10 mg/kg, iv up to 6 hrs by LC-MS/MS analysis; assay type: ADME, organism-based; set-up: dose 10 mg/kg, route intravenous; settings: in vivo
[3] = Metabolic stability in Sprague-Dawley rat plasma assessed as compound remaining after 60 mins by LC-MS/MS analysis; assay type: ADME, cell-free; settings: read-out: Stability
Method in brief: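 Compound (12 µL of 1 mM DMSO solution into 588 µL medium) incubated in PBS pH 7.4, pepsin-free SGF pH 1.5, or EDTA rat plasma. Aliquots taken at 0, 30, 60, 120 min and quenched with ice-cold acetonitrile containing internal standard; parent remaining as percent.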

[4] = Stability of the compound in simulated gastric fluid assessed as compound remaining at pH 1.5 after 60 mins by LC-MS/MS analysis; assay type: physicochemical; settings: read-out: Stability
Method in brief: (§1)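 1 mM DMSO stock added to 0.01 M PBS (pH 7.4) or 0.05 M simulated gastric fluid without pepsin (pH 1.5 with HCl); incubated in hybridisation oven; aliquots at 0, 30, 60, 120 min quenched with ice-cold acetonitrile containing internal standard; parent remaining (%) measured.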

[5] = Solubility of the compound in simulated gastric fluid at pH 1.5 after 90 mins by HPLC analysis; assay type: ADME
Method in brief: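 DMSO stock (20 mM) diluted 2 µL into 198 µL PBS 0.01 M pH 7.4 or pepsin-free SGF 0.05 M pH 1.5, duplicate wells, shaken 90 min at 300 rpm. Filtrates analysed by HPLC with photodiode-array detection against seven-point standards (1–200 µM).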

[6] = target: Prostaglandin G/H synthase 1 (Homo sapiens, UniProt P23219); assay: Inhibition of COX-1 in human whole blood assessed as thromboxane B2 production by RIA
[7] = system: Liver; assay: Induction of nitric oxide production in Wistar rat liver homogenate assessed as nitrate level at 1 mM; assay type: functional, tissue-based; settings: TDE = time-dependent effect
[8] = system: Liver; assay: Induction of nitric oxide production in Wistar rat liver homogenate assessed as nitrite level at 1 mM; assay type: functional, tissue-based; settings: TDE = time-dependent effect
[9] = system: Liver; assay: Induction of nitric oxide production in Wistar rat liver homogenate assessed as nitrite level at 1 mM after 1 to 150 mins; assay type: functional, tissue-based
[10] = system: Liver; assay: Induction of nitric oxide production in Wistar rat liver homogenate assessed as nitrate level at 1 mM after 1 to 150 mins; assay type: functional, tissue-based
[11] = system: Mus musculus; assay: Analgesic activity in po dosed Swiss albino mouse assessed as reduction of acetic acid-induced writhing measured every 10 mins after 5 mins of administration; assay type: functional, organism-based
Method in brief: (§2)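 Male Swiss albino mice (23–25 g), compound given orally in CMC vehicle; writhing induced by 0.6% acetic acid (10 mL/kg) ip. Stretching movements counted for 10 min, starting 5 min after administration; percent reduction versus CMC-treated animals.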

[12] = system: Mus musculus; assay: Antiinflammatory activity in Swiss albino mouse assessed as reduction in carrageenan-induced paw edema at 40 mg/kg, po relative to control; assay type: functional; set-up: scale not given: the % may be the effect or the level left
Method in brief: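 Intraplantar carrageenan, compound po in CMC; volume of right hind paw measured 4 h after carrageenan injection and compared with saline/carrageenan-treated controls; percent oedema reduction.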

[13] = system: Mus musculus; assay: Antihyperalgesic activity in Swiss albino mouse assessed as reduction in carrageenan-induced inflammation at 40 mg/kg, po after 90 mins relative to control; assay type: functional; set-up: scale not given: the % may be the effect or the level left
[14] = system: Mus musculus; assay: Antihyperalgesic activity in Swiss albino mouse assessed as reduction in carrageenan-induced inflammation at 40 mg/kg, po after 30 mins relative to control; assay type: functional; set-up: scale not given: the % may be the effect or the level left
[15] = system: Mus musculus; assay: Antihyperalgesic activity in Swiss albino mouse assessed as reduction in carrageenan-induced inflammation at 20 mg/kg, po after 90 mins relative to control; assay type: functional; set-up: scale not given: the % may be the effect or the level left
[16] = system: Mus musculus; assay: Antihyperalgesic activity in Swiss albino mouse assessed as reduction in carrageenan-induced inflammation at 20 mg/kg, po after 120 mins relative to control; assay type: functional; set-up: scale not given: the % may be the effect or the level left
[17] = system: Mus musculus; assay: Antihyperalgesic activity in Swiss albino mouse assessed as reduction in carrageenan-induced inflammation at 20 mg/kg, po after 30 mins relative to control; assay type: functional; set-up: scale not given: the % may be the effect or the level left
[18] = system: Thoracic aorta; assay: Ex vivo vasorelaxant activity in Wistar rat endothelium thoracic aortic ring assessed as reduction of KCl-induced contraction; assay type: functional, tissue-based
Method in brief: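 Endothelium-denuded thoracic aortic rings from male Wistar rats (250–350 g) in oxygenated Tyrode-type buffer at 37 °C, isometric tension recording. Rings precontracted with 30 mM KCl, then 3-fold increasing compound concentrations (1 nM–10 µM) added, also with 1 µM ODQ preincubated. Emax as % of KCl tone; pIC50; mean ± SE of 6–10 experiments.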

[19] = target: T1, Prostaglandin G/H synthase 1 (Mus musculus, UniProt P22437); assay: Inhibition of COX-1 in mouse J774 cells using arachidonic acid as substrate assessed as inhibition of prostaglandin E2 production preincubated for 15 mins followed by substrate addition measured after 30 mins by RIA; assay type: cell-based
T1 sequence (P22437 whole entry): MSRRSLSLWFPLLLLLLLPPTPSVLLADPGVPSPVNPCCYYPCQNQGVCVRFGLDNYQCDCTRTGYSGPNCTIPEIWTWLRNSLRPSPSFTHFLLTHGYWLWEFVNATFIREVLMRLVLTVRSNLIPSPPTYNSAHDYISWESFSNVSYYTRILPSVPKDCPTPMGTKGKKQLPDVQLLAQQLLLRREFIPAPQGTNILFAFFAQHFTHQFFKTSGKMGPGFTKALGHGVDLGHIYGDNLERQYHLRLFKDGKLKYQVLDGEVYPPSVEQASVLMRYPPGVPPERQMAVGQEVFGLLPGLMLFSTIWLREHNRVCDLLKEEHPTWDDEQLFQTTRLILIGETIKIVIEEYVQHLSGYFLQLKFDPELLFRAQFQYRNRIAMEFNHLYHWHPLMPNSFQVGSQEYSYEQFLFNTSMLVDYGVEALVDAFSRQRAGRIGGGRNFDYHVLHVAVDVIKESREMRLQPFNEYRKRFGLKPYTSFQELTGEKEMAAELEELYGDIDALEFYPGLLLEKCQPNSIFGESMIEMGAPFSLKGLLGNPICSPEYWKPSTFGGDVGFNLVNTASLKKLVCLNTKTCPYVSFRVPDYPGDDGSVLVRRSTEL
Method in brief: (§3)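 J774 murine macrophages pretreated 15 min with compound (10 µM; lower concentrations 0.01–1 µM where needed), then incubated 30 min at 37 °C with 15 µM arachidonic acid; supernatant PGE2 measured by RIA. Triplicate wells, mean of three experiments of percent inhibition versus control; IC50 by sigmoidal fit.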

[20] = target: T2, Prostaglandin G/H synthase 1 (Mus musculus) (UniProt P22437); assay: Inhibition of COX-1 in mouse J774 cells using arachidonic acid as substrate assessed as inhibition of prostaglandin E2 production at 10 uM preincubated for 15 mins followed by substrate addition measured after 30 mins by RIA; assay type: cell-based; method in brief: as §3
T2 sequence (whole entry): T1 sequence (P22437 whole entry)

[21] = system: Mus musculus; assay: Analgesic activity in Swiss albino mouse assessed as reduction of acetic acid-induced writhing at 10 mg/kg, po measured every 10 mins after 5 mins of administration relative to control; assay type: functional; set-up: scale not given: the % may be the effect or the level left; method in brief: as §2
[22] = system: Mus musculus; assay: Analgesic activity in Swiss albino mouse assessed as reduction of acetic acid-induced writhing at 20 mg/kg, po measured every 10 mins after 5 mins of administration relative to control; assay type: functional; set-up: scale not given: the % may be the effect or the level left; method in brief: as §2
[23] = Stability of the compound in simulated gastric fluid assessed as compound remaining at pH 1.5 after 30 mins by LC-MS/MS analysis; assay type: physicochemical; settings: read-out: Stability; method in brief: as §1

Prostaglandin G/H synthase 1 (Homo sapiens, UniProt P23219), sequence (P23219 whole entry): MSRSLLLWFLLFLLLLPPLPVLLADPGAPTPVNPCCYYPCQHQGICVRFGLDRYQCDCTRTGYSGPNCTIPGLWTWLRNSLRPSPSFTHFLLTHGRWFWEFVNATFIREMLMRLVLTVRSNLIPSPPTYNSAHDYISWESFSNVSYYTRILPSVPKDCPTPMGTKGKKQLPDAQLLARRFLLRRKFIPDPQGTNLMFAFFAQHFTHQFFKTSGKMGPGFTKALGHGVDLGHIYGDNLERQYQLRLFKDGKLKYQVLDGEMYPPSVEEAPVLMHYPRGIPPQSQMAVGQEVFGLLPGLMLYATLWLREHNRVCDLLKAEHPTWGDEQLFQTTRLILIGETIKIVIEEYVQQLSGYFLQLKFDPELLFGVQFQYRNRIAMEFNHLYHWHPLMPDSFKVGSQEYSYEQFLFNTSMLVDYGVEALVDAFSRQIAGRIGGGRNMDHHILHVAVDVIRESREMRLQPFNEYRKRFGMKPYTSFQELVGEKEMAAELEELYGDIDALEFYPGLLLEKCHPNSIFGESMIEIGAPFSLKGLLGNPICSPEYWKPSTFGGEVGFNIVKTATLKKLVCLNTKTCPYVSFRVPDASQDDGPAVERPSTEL

Cc1c(CC(=O)NCCO[N+](=O)[O-])cc(-c2ccc(S(C)(=O)=O)cc2)n1-c1ccc(F)cc1
Vdss [1]: 367 mL | Stability [2]: Stable | remaining at 1 h [3]: 100% | remaining at 1 h [4]: 100% | solubility at 1.5 h [5]: 147 µM (≈ 69.9 µg/mL) | IC50 [6]: 0.6 µM | Activity [7]: tde | Activity [8]: tde | Activity [9]: 27 µM | Activity [10]: 38.3 µM | Activity [11]: Dose-dependent effect | Activity [12]: 10% | Activity [13]: 29% | Activity [14]: 32% | Activity [15]: 20% | Activity [16]: 0% | Activity [17]: 28% | IC50 [18]: 4.9 µM | IC50 [19]: > 10 µM | inhibition [20]: 9% | Activity [21]: 63% | Activity [22]: 77% | remaining at 0.5 h [23]: 100%
